Activity calls are given as the source filed them. The calls are words filed in the database; no cut-off is given here.
Assays:
Neutrophil [1] = test: Inhibition of […]-induced translocation of 5-lipoxygenase from cytosol to perinuclear region in human neutrophils at 0.1 uM to 10 uM by Western blot; assay type: functional, cell-based
Rattus norvegicus [2] = test: Antiinflammatory activity against lambda carrageenan-induced pleurisy in Wistar Han rat assessed as reduction in LTB4 levels at 4 mg/kg, ip before carrageenan challenge measured after 4 hrs by EIA; assay type: functional; set-up: scale not given: the % may be the effect or the level left; conditions: route intraperitoneal
Summary of the method: (§1)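 Male Wistar Han rats (220-230 g; n = 10 per group) received compound ip, or vehicle (DMSO 4%), 30 min before intrapleural λ-carrageenan under anaesthesia. After 4 h, exudate was collected and its volume measured. Leukocytes were counted by light microscopy after trypan blue staining. LTB4 was measured by EIA (ng/rat). Data are mean ± SE.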

Rattus norvegicus [3] = test: Antiinflammatory activity against lambda carrageenan-induced pleurisy in Wistar Han rat assessed as reduction in exudate volume at 4 mg/kg, ip administered 30 mins before carrageenan challenge measured after 4 hrs by trypan blue staining; assay type: functional; set-up: scale not given: the % may be the effect or the level left; conditions: route intraperitoneal; summary of the method: as §1
Rattus norvegicus [4] = test: Antiinflammatory activity against lambda carrageenan-induced pleurisy in Wistar Han rat assessed as reduction in inflammatory cell number at 4 mg/kg, ip administered 30 mins before carrageenan challenge measured after 4 hrs by trypan blue staining; assay type: functional; set-up: scale not given: the % may be the effect or the level left; conditions: route intraperitoneal; summary of the method: as §1
Neutrophil [5] = test: Inhibition of […]-induced translocation of 5-lipoxygenase from cytosol to perinuclear region in human neutrophils at 100 uM by Western blotblot; assay type: functional, cell-based
Rattus norvegicus [6] = test: Antiinflammatory activity against lambda carrageenan-induced pleurisy in Wistar Han rat assessed as reduction in LTB4 level at 10 mg/kg, ip administered 30 mins before carrageenan challenge measured after 4 hrs by EIA; assay type: functional; set-up: scale not given: the % may be the effect or the level left; conditions: route intraperitoneal; summary of the method: as §1
Rattus norvegicus [7] = test: Antiinflammatory activity against lambda carrageenan-induced pleurisy in Wistar Han rat assessed as reduction in exudate volume at 10 mg/kg, ip administered 30 mins before carrageenan challenge measured after 4 hrs by trypan blue staining; assay type: functional; set-up: scale not given: the % may be the effect or the level left; conditions: route intraperitoneal; summary of the method: as §1
Rattus norvegicus [8] = test: Antiinflammatory activity against lambda carrageenan-induced pleurisy in Wistar Han rat assessed as reduction in cellular infiltration at 10 mg/kg, ip administered 30 mins before carrageenan challenge measured after 4 hrs by trypan blue staining; assay type: functional; set-up: scale not given: the % may be the effect or the level left; conditions: route intraperitoneal; summary of the method: as §1

CC(C)c1ccc2c(c1)c(SC(C)(C)C)c(CC(C)(C)C(=O)O)n2Cc1ccc(Cl)cc1
Activity (Neutrophil [1]): inactive

CCOC(=O)c1c(Cc2cccc(Cl)c2)[nH]c2c1cc(O)c1ccccc12
Activity (Rattus norvegicus [2]): 49%
Activity (Rattus norvegicus [3]): 77%
Activity (Rattus norvegicus [4]): 40%
Activity (Neutrophil [5]): inactive

CC(c1cc2ccccc2s1)N(O)C(N)=O (stereo not drawn) [ZILEUTON]
Activity (Rattus norvegicus [6]): 66%
Activity (Rattus norvegicus [7]): 77%
Activity (Rattus norvegicus [8]): 41%

Source: ChEMBL document CHEMBL1137012, “Structural optimization and biological evaluation of 2-substituted 5-hydroxyindole-3-carboxylates as potent inhibitors of human 5-lipoxygenase” (J Med Chem, 2009)
